Measurements reported in ChEMBL document CHEMBL1154610, “Discovery and preclinical evaluation of [4-[[1-(3-fluorophenyl)methyl]-1H-indazol-5-ylamino]-5-methylpyrrolo[2,1-f][1,2,4]triazin-6-yl]carbamic acid, (3S)-3-morpholinylmethyl ester (BMS-599626), a selective and orally efficacious inhibitor of human epidermal growth factor receptor 1 and 2 kinases” (J Med Chem, 2009).

Key:
[1] = Intrinsic permeability in human Caco-2 cells; format: ADME, cell-based; settings: read-out: permeability
[2] = Cmax in mouse at 120 mg/kg, po; format: ADME, organism-based; set-up: dose 120 mg/kg, route oral; settings: in vivo
A2780 = experiment: Antiproliferative activity against human A2780 cells after 72 hrs by MTT assay; format: functional, cell-based; settings: A2780, 72 h
Procedure, shortened: (§1)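 Cell proliferation IC50 reported as the mean of three independent determinations. BT474 is a breast line (HER2+++/HER1+); A2780 serves as a HER-independent control.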

[3] = Half life in mouse plasma at 120 mg/kg, po; format: ADME, organism-based; set-up: dose 120 mg/kg, route oral
[4] = molecular target: Receptor tyrosine-protein kinase erbB-4 (Homo sapiens, UniProt Q15303); experiment: Inhibition of human recombinant HER4 expressed in Sf9 cells by liquid scintillation counting
Receptor tyrosine-protein kinase erbB-4, sequence (Q15303 whole entry): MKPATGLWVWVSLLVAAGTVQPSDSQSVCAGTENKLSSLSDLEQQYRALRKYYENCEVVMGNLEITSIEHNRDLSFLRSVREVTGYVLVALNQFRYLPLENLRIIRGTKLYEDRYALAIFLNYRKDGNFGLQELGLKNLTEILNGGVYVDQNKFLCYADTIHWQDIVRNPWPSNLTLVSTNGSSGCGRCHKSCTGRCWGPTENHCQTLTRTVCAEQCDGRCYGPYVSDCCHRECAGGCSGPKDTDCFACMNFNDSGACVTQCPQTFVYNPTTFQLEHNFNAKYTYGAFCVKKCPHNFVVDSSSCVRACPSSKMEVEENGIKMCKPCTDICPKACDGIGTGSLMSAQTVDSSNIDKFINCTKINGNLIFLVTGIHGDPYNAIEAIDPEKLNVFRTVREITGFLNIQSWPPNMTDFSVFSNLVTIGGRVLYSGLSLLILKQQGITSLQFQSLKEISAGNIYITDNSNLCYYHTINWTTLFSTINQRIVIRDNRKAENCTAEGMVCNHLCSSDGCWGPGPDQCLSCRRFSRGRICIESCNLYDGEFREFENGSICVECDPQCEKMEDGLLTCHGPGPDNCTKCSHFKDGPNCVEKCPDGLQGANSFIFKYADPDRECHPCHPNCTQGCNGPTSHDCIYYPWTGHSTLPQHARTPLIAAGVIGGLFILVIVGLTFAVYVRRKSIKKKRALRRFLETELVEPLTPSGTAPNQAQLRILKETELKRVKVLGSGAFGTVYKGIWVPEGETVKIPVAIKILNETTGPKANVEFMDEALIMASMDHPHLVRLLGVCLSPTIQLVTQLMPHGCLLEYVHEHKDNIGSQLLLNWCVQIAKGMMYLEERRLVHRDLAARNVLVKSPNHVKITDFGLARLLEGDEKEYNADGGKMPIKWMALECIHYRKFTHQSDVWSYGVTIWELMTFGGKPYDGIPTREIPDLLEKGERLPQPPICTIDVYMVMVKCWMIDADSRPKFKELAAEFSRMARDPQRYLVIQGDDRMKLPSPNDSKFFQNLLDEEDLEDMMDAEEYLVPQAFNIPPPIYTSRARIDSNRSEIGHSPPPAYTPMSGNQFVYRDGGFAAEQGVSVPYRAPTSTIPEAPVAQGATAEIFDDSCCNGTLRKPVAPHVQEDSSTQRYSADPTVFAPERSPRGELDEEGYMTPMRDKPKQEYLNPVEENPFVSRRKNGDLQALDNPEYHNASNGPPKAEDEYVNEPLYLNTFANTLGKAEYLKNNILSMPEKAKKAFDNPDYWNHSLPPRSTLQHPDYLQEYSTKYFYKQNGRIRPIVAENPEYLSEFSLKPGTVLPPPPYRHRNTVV

BT-474 = experiment: Antiproliferative activity against human BT474 cells after 72 hrs by MTT assay; format: functional, cell-based; settings: BT-474, 72 h; procedure, shortened: as §1
[5] = Mean residence time in mouse at 25 mg/kg, iv; format: ADME, organism-based; set-up: dose 25 mg/kg, route intravenous; settings: in vivo
[6] = AUC (0 to 24 hrs) in cynomolgus monkey at 5 mg/kg, po; format: ADME, organism-based, Macaca fascicularis; set-up: time < 24 hr, dose 5 mg/kg, route oral; settings: plasma
Procedure, shortened: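 Monkeys were dosed orally at 5 mg/kg as a solution in PEG400/Tween80/water (50:0.1:50).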

Mus musculus = species on record: Mus musculus; experiment: Toxicity in athymic mouse bearing human tumor cells assessed as weight loss; format: organism-based
Procedure, shortened: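 Mice carried human tumor xenografts (L2987, GEO, KPL4, N87) and were dosed orally once daily in propylene glycol/Tween80/water (40:10:50), with a q.d. × 21 schedule given. The L2987 dose levels included 30, 60 and 180 mg/kg. Toxicity was monitored during treatment as significant weight loss or morbidity.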

[7] = Clearance in rat at 2.5 mg/kg, iv; format: ADME, organism-based; set-up: dose 2.5 mg/kg, route intravenous; settings: in vivo
[8] = Clearance in mouse at 25 mg/kg, iv; format: ADME, organism-based; set-up: dose 25 mg/kg, route intravenous; settings: in vivo
[9] = molecular target: Receptor tyrosine-protein kinase erbB-2 (Homo sapiens, UniProt P04626); experiment: Inhibition of human recombinant HER2 expressed in Sf9 cells by liquid scintillation counting
Receptor tyrosine-protein kinase erbB-2, sequence (P04626 whole entry): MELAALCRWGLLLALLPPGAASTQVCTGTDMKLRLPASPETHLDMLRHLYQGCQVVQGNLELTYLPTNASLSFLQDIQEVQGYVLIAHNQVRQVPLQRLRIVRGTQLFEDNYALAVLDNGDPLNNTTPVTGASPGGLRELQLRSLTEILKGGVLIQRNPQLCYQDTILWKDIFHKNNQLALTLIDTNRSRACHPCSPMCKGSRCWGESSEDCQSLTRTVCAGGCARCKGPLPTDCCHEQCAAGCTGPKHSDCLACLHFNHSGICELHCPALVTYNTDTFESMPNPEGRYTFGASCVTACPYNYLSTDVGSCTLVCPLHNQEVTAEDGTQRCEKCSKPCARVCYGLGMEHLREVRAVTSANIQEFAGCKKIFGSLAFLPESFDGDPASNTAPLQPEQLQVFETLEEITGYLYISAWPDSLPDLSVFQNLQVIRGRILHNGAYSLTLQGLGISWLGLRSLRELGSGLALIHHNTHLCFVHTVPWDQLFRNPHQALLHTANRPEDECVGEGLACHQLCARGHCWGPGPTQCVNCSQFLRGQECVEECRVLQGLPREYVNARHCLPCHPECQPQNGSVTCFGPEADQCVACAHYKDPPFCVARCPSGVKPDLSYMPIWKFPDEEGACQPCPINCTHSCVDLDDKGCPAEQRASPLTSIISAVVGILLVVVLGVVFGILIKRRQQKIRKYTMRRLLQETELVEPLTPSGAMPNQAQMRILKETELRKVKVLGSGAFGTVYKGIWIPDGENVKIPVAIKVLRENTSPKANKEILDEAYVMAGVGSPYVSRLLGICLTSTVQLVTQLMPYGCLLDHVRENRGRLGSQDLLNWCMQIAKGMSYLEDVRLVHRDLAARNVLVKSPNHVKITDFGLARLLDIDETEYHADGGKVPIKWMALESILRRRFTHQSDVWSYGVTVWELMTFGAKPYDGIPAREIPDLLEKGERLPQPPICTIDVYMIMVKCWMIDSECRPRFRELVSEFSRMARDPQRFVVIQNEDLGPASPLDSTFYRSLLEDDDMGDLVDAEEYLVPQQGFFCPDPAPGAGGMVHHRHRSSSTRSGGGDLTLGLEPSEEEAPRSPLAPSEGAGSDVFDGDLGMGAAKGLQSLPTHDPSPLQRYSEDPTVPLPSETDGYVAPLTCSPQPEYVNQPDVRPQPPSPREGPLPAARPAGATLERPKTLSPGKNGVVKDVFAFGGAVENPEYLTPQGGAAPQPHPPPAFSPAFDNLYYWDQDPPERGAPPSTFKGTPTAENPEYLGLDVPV

[10] = molecular target: Epidermal growth factor receptor (Homo sapiens, UniProt P00533); experiment: Inhibition of human recombinant HER1 expressed in Sf9 cells by liquid scintillation counting
Epidermal growth factor receptor, sequence (P00533 whole entry): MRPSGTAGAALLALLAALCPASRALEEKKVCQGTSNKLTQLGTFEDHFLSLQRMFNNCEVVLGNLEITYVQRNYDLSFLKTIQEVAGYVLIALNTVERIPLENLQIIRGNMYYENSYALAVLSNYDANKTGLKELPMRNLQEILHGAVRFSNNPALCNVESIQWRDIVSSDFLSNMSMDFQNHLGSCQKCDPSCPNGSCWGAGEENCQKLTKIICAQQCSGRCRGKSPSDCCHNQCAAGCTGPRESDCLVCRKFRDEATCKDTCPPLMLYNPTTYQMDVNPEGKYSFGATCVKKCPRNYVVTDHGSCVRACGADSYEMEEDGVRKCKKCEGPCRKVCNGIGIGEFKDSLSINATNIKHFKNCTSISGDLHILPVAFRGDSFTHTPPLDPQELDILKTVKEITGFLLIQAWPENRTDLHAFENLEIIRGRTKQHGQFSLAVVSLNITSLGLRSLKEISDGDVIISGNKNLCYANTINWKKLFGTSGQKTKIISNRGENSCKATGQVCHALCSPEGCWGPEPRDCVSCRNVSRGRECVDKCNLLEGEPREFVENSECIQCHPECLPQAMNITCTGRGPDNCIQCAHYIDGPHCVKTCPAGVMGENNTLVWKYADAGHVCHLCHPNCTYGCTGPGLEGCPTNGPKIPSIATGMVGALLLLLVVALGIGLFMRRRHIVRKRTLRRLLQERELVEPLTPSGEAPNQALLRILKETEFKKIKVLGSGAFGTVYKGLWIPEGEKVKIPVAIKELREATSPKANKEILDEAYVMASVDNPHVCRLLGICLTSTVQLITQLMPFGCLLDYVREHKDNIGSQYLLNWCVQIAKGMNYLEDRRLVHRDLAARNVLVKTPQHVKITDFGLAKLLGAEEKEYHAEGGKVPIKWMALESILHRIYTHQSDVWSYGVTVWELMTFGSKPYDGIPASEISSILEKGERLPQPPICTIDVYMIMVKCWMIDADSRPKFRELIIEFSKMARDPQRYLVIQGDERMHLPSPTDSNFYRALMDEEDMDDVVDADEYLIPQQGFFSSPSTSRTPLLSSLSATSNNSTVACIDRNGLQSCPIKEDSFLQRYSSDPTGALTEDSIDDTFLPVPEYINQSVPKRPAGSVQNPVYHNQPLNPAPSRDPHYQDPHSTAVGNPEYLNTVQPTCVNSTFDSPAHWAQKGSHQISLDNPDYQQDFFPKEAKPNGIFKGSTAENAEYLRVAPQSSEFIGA

[11] = Mean residence time in rat at 2.5 mg/kg, iv; format: ADME, organism-based; set-up: dose 2.5 mg/kg, route intravenous; settings: in vivo
Cytochrome P450 1A2 = molecular target: T1, Cytochrome P450 1A2 (Homo sapiens, UniProt P05177); experiment: Inhibition of human CYP1A2; format: ADME
T1 sequence (P05177 whole entry): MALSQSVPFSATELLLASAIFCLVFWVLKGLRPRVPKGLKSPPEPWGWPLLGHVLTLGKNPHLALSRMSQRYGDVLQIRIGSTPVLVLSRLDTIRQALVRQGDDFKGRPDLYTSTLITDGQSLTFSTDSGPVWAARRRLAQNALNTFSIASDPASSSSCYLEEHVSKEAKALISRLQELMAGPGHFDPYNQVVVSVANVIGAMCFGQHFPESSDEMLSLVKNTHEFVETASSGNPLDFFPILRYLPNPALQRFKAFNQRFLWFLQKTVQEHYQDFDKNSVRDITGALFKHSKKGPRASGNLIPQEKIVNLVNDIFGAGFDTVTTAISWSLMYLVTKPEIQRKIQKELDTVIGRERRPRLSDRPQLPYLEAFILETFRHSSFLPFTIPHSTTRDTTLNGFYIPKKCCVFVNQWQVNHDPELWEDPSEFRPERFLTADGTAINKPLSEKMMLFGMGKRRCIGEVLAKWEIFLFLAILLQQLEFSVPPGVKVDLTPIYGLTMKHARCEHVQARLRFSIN

[12] = Volume of distribution at steady state in dog at 1.5 mg/kg, iv; format: ADME, organism-based, Canis lupus familiaris; set-up: dose 1.5 mg/kg, route intravenous; settings: in vivo, read-out: Vdss
Procedure, shortened: (§2)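 Dog PK, average of two animals. Compound dosed as a PEG400/Tween80/water (50:0.1:50) solution, orally at 25 mg/kg and iv at 1.5 mg/kg. Oral data give Tmax; iv data give Vss.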

[13] = Volume of distribution at steady state in cynomolgus monkey at 5 mg/kg, iv; format: ADME, organism-based, Macaca fascicularis; set-up: dose 5 mg/kg, route intravenous; settings: in vivo, read-out: Vdss
Procedure, shortened: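 Monkey PK, mean of two animals. Compound given as a solution in PEG400/Tween80/water (50:0.1:50), 5 mg/kg both orally and iv. Tmax from the oral route; steady-state volume of distribution from the iv route.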

[14] = Oral bioavailability in rat at 10 mg/kg; format: ADME, organism-based; settings: in vivo
[15] = Oral bioavailability in dog at 25 mg/kg; format: ADME, organism-based, Canis lupus familiaris; settings: in vivo
[16] = Half life in rat plasma at 10 mg/kg, po; format: ADME, organism-based; set-up: dose 10 mg/kg, route oral
[17] = Tmax in dog at 25 mg/kg, po; format: ADME, organism-based, Canis lupus familiaris; set-up: dose 25 mg/kg, route oral; settings: in vivo; procedure, shortened: as §2
[18] = Antiproliferative activity against mouse SAL2 cells after 72 hrs by MTT assay; format: functional, cell-based; settings: SAL2, 72 h
[19] = Clearance in dog at 1.5 mg/kg, iv; format: ADME, organism-based, Canis lupus familiaris; set-up: dose 1.5 mg/kg, route intravenous; settings: in vivo
[20] = AUC (0 to 24 hrs) in mouse at 120 mg/kg, po; format: ADME, organism-based; set-up: time < 24 hr, dose 120 mg/kg, route oral; settings: plasma
Procedure, shortened: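 Mice were dosed orally at 120 mg/kg as a solution in PG/Tween80/water (40:10:50).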

[21] = Tmax in mouse at 120 mg/kg, po; format: ADME, organism-based; set-up: dose 120 mg/kg, route oral; settings: in vivo
Procedure, shortened: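 Mouse PK, average of three animals. Solution formulation in PG/Tween80/water (40:10:50), given orally at 120 mg/kg or iv at 25 mg/kg. Tmax taken from the oral arm; Vss taken from the iv arm.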

[22] = AUC (0 to 24 hrs) in dog at 25 mg/kg, po; format: ADME, organism-based, Canis lupus familiaris; set-up: time < 24 hr, dose 25 mg/kg, route oral; settings: plasma

SMILES: Cc1c(NC(=O)OC[C@@H]2COCCN2)cn2ncnc(Nc3ccc4c(cnn4Cc4cccc(F)c4)c3)c12 [AC-480]
- Papp [1]: 21.4 ×10⁻⁶ cm/s
- Cmax [2]: 18 µM
- IC50 (A2780): > 10000 nM
- half-life [3]: 2.7 h
- IC50 [4]: 190 nM
- IC50 (BT-474): 310 nM
- MRT [5]: 3.7 h
- AUC(0-t) at 24 h [6]: 3.6 µM·h
- Activity (Mus musculus): Non-toxic
- clearance [7]: 41.6 mL/min/kg
- clearance [8]: 21.3 mL/min/kg
- IC50 [9]: 22 nM
- IC50 [10]: 32 nM
- MRT [11]: 2.8 h
- IC50 (Cytochrome P450 1A2): > 40000 nM
- Vd [12]: 10.1 L/kg
- Vd [13]: 4 L/kg
- bioavailability [14]: 40%
- bioavailability [15]: 49%
- half-life [16]: 2.8 h
- Tmax [17]: 2.3 h
- IC50 [18]: 240 nM
- clearance [19]: 24.8 mL/min/kg
- AUC(0-t) at 24 h [20]: 147 µM·h
- Tmax [21]: 1 h
- AUC(0-t) at 24 h [22]: 14 µM·h
